The subject of test [1] is Nucleic Acid. Nature of the test: Relative binding affinity for calf thymus DNA in MES 10 at 25 degrees C (Spectrophotometric data). The following applies: Bos taurus. Format: nucleic-acid assay. The essentials:
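Spectrophotometric titration of ~1 × 10^-3 M compound stock into calf thymus DNA in MES 10 buffer at 25 °C. Each point averages 100 absorbance readings. Absorbances converted to ν (mol bound per mol base pairs) and free ligand using free and bound extinction coefficients. K and site size n come from a nonlinear least-squares fit of the Scatchard plot to the site exclusion model, in base-pair molarity.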

Test [2] has as its system Nucleic Acid. The experiment in a line: Thermal melting point of calf thymus DNA complexed with monoimide in MES 00 buffer (Spectrophotometric data). The following applies: Bos taurus. Format: functional.

The results in this text go back to ChEMBL document CHEMBL1122543, “A substituent constant analysis of the interaction of substituted naphthalene monoimides with DNA” (J Med Chem, 1984).

As for `CN(C)CCCN1C(=O)c2cccc3cc(N)cc(c23)C1=O`, in the test on Nucleic Acid [1], the K stood at 0.0112. Also, the Tm in the test on Nucleic Acid [2] was 70.6 °C.

For the molecule `CN(C)CCCN1C(=O)c2cccc3cccc(c23)C1=O`, the K with Nucleic Acid [1] amounted to 0.0089. Moreover, in the test with Nucleic Acid [2], the Tm turned out to be 71.9 °C.

Regarding `CN(C)CCCN1C(=O)c2cccc3c([N+](=O)[O-])ccc(c23)C1=O`, the K in the test on Nucleic Acid [1] worked out at 0.0083. For the same molecule, the Tm in the test with Nucleic Acid [2] is 71.7 °C.

In the case of `CN(C)CCCN1C(=O)c2cccc3cc([N+](=O)[O-])cc(c23)C1=O`, the K in the test with Nucleic Acid [1] stood at 0.0234. In the test with Nucleic Acid [2], the Tm worked out at 77.6 °C.

Take `CN(C)CCCN1C(=O)c2cccc3c(N)ccc(c23)C1=O`: the K in the test with Nucleic Acid [1] is 0.0162. Besides, the Tm with Nucleic Acid [2] turned out to be 70.6 °C.
